Data: ChEMBL document CHEMBL1157094, “Study on the constituents of Mexican propolis and their cytotoxic activity against PANC-1 human pancreatic cancer cells” (J Nat Prod, 2010)
Calls of active or inactive are those of the source. No cut-off for these calls is given here.

Key:
[1] = test system: PANC-1; assay: Cytotoxicity against human PANC1 cells in nutrient-deprived condition assessed as preferential cell death after 24 hrs by WST-8 assay
[2] = test system: PANC-1; assay: Induction of apoptosis in human PANC1 cells in nutrient-deprived condition assessed as nuclear condensation at 12.5 uM after 24 hrs by phase-contrast microscopy; assay type: functional, cell-based
In short: (§1)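 PANC-1 cells were seeded at 2 × 10^4 per well and grown 24 h in DMEM at 37 °C under 5% CO2/95% air. They were then washed with PBS and switched to nutrient-deprived medium (NDM) containing test compound. After 24 h exposure at 12.5 µM, morphology was photographed under a phase-contrast microscope at 200× magnification.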

[3] = test system: PANC-1; assay: Induction of apoptosis in human PANC1 cells in nutrient-deprived condition assessed as nuclear fragmentation at 12.5 uM after 24 hrs by phase-contrast microscopy; assay type: functional, cell-based
In short: as §1

[4] = Cytotoxicity against human TIG3 cells after 24 hrs by WST-8 assay; details: tig-3, 24 h
[5] = test system: PANC-1; assay: Induction of apoptosis in human PANC1 cells in nutrient-deprived condition assessed as membrane bleb formation at 12.5 uM after 24 hrs by phase-contrast microscopy; assay type: functional, cell-based
In short: as §1

| Structure (SMILES) | PC50 [1] [µM] | further results |
| --- | --- | --- |
| COc1ccc(/C=C/C(=O)OC/C=C/c2ccccc2)cc1OC | 98.9 |  |
| COc1ccc(/C=C/C(=O)OCc2ccccc2)cc1OC | 58.8 |  |
| COc1cc(O)c2c(=O)cc(-c3ccccc3)oc2c1 [TECHTOCHRYSIN] | >100 |  |
| CC(C)CC(=O)O[C@H]1C(=O)c2c(O)cc(O)cc2O[C@@H]1c1ccccc1 | 17.5 |  |
| CC(C)C(=O)O[C@H]1C(=O)c2c(O)cc(O)cc2O[C@@H]1c1ccccc1 | 19.8 |  |
| COc1cc(/C=C/C(=O)OCC(COC(=O)/C=C/c2ccc(O)cc2)OC(C)=O)ccc1O (stereo not given) | 32.7 |  |
| CCC(C)C(=O)O[C@H]1C(=O)c2c(O)cc(OC)cc2O[C@@H]1c1ccccc1 (stereo not given in full) | 44.8 |  |
| O=C(/C=C/c1ccccc1)OC/C=C/c1ccccc1 | >100 |  |
| COc1ccc(/C=C/C(=O)OC/C=C/c2ccccc2)cc1O | 31.7 |  |
| COc1cc(O)c2c(c1)O[C@H](c1ccccc1)[C@@H](O)C2=O | 74.2 |  |
| O=C(/C=C/c1ccccc1)OCc1ccccc1 [BENZYL CINNAMATE] | >100 |  |
| COc1cc(C=O)ccc1O [VANILLIN] | >100 |  |
| COc1cc(/C=C/C(=O)OCc2ccccc2)ccc1O [BENZYL FERULATE] | 17 |  |
| COc1cc(O)cc2c1C(=O)[C@H](O)[C@@H](c1ccccc1)O2 | >100 |  |
| O=c1c(O)c(-c2ccccc2)oc2cc(O)cc(O)c12 [GALANGIN] | 22.1 |  |
| O=C(OC/C=C/c1ccccc1)c1ccccc1 | >100 |  |
| COc1c(-c2ccc(O)cc2)oc2cc(O)ccc2c1=O | >100 |  |
| CC(=O)OC(COC(=O)/C=C/c1ccc(O)cc1)COC(=O)/C=C/c1ccc(O)c(O)c1 (stereo not given) | 17.4 |  |
| COc1ccc(/C=C/C(=O)O)cc1OC [O,O'-DIMETHYLCAFFEIC ACID] | >100 |  |
| COc1cc(/C=C/C(=O)OCC(COC(=O)/C=C/c2ccc(O)c(OC)c2)OC(C)=O)ccc1O | 25.8 |  |
| O=C(/C=C/c1ccc(O)cc1)OCc1ccccc1 | 23.8 |  |

| Structure (SMILES) | PC50 [1] [µM] | further results |
| --- | --- | --- |
| O=C1C[C@@H](c2ccccc2)Oc2cc(O)cc(O)c21 [PINOCEMBRIN] | 46.5 |  |
| COc1cc(/C=C/C(=O)O)ccc1O [FERULATE] | 66.6 |  |
| O=C(O)/C=C/C=C/c1ccccc1 [JUAREZIC ACID] | >100 |  |
| COc1cc(-c2oc3cc(O)cc(O)c3c(=O)c2OC)ccc1O [3,3'-O-DIMETHYLQUERCETIN] | 59.8 |  |
| CC(=O)OC(COC(=O)/C=C/c1ccc(O)cc1)COC(=O)/C=C/c1ccc(O)cc1 | 38.8 |  |
| O=c1cc(-c2ccccc2)oc2cc(O)cc(O)c12 [CHRYSIN] | 88.7 |  |
| COc1cc(O)c2c(=O)c(O)c(-c3ccccc3)oc2c1 [IZALPININ] | >100 |  |
| COc1cc(O)c2c(c1)O[C@H](c1ccccc1)CC2=O [PINOSTROBIN] | >100 |  |
| O=c1cc(-c2ccc(O)cc2)oc2cc(O)cc(O)c12 [APIGENIN] | 89.5 |  |
| O=C(/C=C/c1ccc(O)cc1)OC/C=C/c1ccccc1 | 38.2 |  |
| O=C(O)/C=C/c1ccccc1 [CINNAMIC ACID] | >100 |  |
| COc1cc(O)c2c(c1)O[C@H](c1ccccc1)[C@@H](OC(C)=O)C2=O | 75.3 |  |
| CC(=O)O[C@H]1C(=O)c2c(O)cc(O)cc2O[C@@H]1c1ccccc1 | 36.6 |  |
| O=C1C[C@@H](c2ccc(O)cc2)Oc2cc(O)cc(O)c21 [NARINGENIN] | >100 |  |
| C=C[C@H](c1ccc(O)c(OC)c1)c1c(O)cc(O)c2c(=O)c(O)c(-c3ccccc3)oc12 | 4.6 | Activity [2]: Active; Activity [3]: Active; Activity [4]: Non-toxic; Activity [5]: Active |
| C=C[C@H](c1ccc(O)c(OC)c1)c1c(O)cc(O)c2c(=O)cc(-c3ccccc3)oc12 | 12.7 |  |
| O=C(O)/C=C/c1ccc(O)cc1 [COUMARIC ACID] | 77 |  |
| O=C(O)c1ccccc1 [BENZOIC ACID] | >100 |  |
| CCC(=O)O[C@H]1C(=O)c2c(O)cc(O)cc2O[C@@H]1c1ccccc1 | 18.2 |  |
| CC(=O)OCC(O)COC(=O)/C=C/c1ccc(O)cc1 (stereo not given) | >100 |  |
